Values after ≈ are worked out from the molar mass of the structure shown. Active and inactive are the calls of the source. The calls are words filed in the database; no cut-off is given here.
Key:
[1] = Inhibition of Ddl in Streptococcus faecalis ATCC 8043 using D-[1-14C]-alanine as substrate preincubated with enzyme for 40 mins followed by substrate and addition and measured after 30 mins by TLC analysis; set-up: species or system Enterococcus faecalis
THP-1 [2] = assay: Cytotoxicity against human THP-1 cells assessed as reduction in cell viability at 2 to 5 times MIC measured after 6 hrs by trypan blue exclusion assay; format: cell-based; conditions: thp-1, 6 h
Summary of the method: (§1)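 Aliquots taken at 1, 2, 6, 24 h, mixed 1:1 with 0.4% Trypan blue for 5 min; percent blue-stained cells counted by light microscopy. DMSO control; triplicate, mean ± SD.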

THP-1 [3] = assay: Cytotoxicity against human THP-1 cells assessed as reduction in cell viability at 1 times MIC measured after 6 hrs by trypan blue exclusion assay; format: cell-based; conditions: thp-1, 6 h; summary of the method: as §1
THP-1 [4] = assay: Cytotoxicity against human THP-1 cells assessed as reduction in cell viability at 1 times MIC measured after 1 to 2 hrs by trypan blue exclusion assay; format: cell-based; conditions: time 1-2 hrs; summary of the method: as §1
Staphylococcus aureus [5] = assay: Inhibition of Ddl in Staphylococcus aureus ATCC 25923 assessed as increase in D-Ala/D-Ala-D-Ala ratio at 2 times MIC incubated for 30 mins by UHPLC-MS/MS analysis
Summary of the method: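 Log-phase S. aureus ATCC 25923 in MHB with 5% DMSO (from OD₆₀₀ 0.05) treated with compound at 2× MIC for 0–30 min; untreated and D-cycloserine 2× MIC controls. Cells chilled, pelleted, washed in M9, lysed in ice-cold MeOH/H₂O/formic acid 80:20:0.1, supernatants derivatized with Marfey's reagent in triplicate; L-Ala, D-Ala, D-Ala-D-Ala quantified by UPLC-MS/MS.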

Staphylococcus aureus [6] = assay: Bactericidal activity against Staphylococcus aureus ATCC 25923 assessed as reduction in bacterial growth at 5 times MIC measured after 24 hrs by time kill assay; format: functional, organism-based
Summary of the method: (§2)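 S. aureus ATCC 25923 grown overnight in CAMHB, pelleted, resuspended; compound added at 1, 2 or 5× MIC to give 10⁶ CFU/mL start with 5% DMSO (DMSO-only control). Sampled at 0, 5, 15, 30 min, 1, 2, 7, 24 h; 10-fold PBS dilutions plated on charcoal TSA, counted after 24 h at 37 °C. Bactericidal = ≥3-log₁₀ drop in 24 h; triplicate, mean ± SD.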

Cell membrane [7] = assay: Disruption of bacterial cell membrane in Staphylococcus aureus ATCC 25923 assessed as increase in PI uptake by measuring increase in fluorescence intensity at 5 times MIC measured every 10 mins for 2 hrs by PI dye based spectrophotometry
Summary of the method: (§3)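 Mid-log S. aureus ATCC 25923 (grown in MHB from OD₆₀₀ 0.05) washed into BET buffer (pH 7.5) at 1.11×10⁶ CFU/mL with 12 nM propidium iodide; compound at 1, 2, 5× MIC, 5% DMSO final. SDS 0.5% positive, buffer negative control. Fluorescence (ex 532/em 620 nm) read in the dark every 10 min for 2 h; triplicate.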

Klebsiella pneumoniae = assay: Antibacterial activity against Klebsiella pneumoniae ATCC700603 assessed as reduction in bacterial growth incubated for 18 to 24 hrs by broth microdilution method; format: functional, organism-based; conditions: 700603, time 18-24 hrs
Summary of the method: (§4)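 Microdilution in cation-adjusted Mueller-Hinton broth per CLSI; two-fold compound series in CAMHB with 5% DMSO mixed 1:1 with bacterial suspension, giving 10⁶ bacteria/mL inoculum and 2.5% DMSO final. Top concentrations 0.1, 0.4 or 0.8 mM depending on solubility. Incubated 18–24 h at 37 °C; MIC read as lowest concentration preventing visible growth.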

[8] = Inhibition of recombinant Enterococcus faecalis C-terminal His6-tagged DdlB expressed in Escherichia coli LMG194 using D-Ala as substrate preincubated with enzyme for 30 mins followed by substrate addition and measured after 20 mins by malachite green based colorimetric analysis
Summary of the method: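 DdlB (20 mg/L) malachite green phosphate assay: enzyme, inhibitor and 500 µM ATP preincubated 30 min at 30 °C in Tris-HCl pH 7.4 buffer with MgCl₂, KCl and 10% DMSO, then 1 mM D-Ala for 20 min; A650 read. IC₅₀ from 11 concentrations, also run with 0.01% Triton X-100; mean ± SD of triplicates, n ≥ 2; EC₅₀ given where maximal inhibition stayed below 50%.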

Staphylococcus aureus [9] = assay: Antibacterial activity against methicillin and linezolid resistant Staphylococcus aureus NRS119 assessed as reduction in bacterial growth incubated for 18 to 24 hrs by broth microdilution method; format: functional; conditions: time 18-24 hrs
Summary of the method: (§5)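 Broth microdilution in cation-adjusted Mueller-Hinton broth per CLSI; inoculum 10⁶ bacteria/mL. Two-fold serial dilutions, compound in broth with 5% DMSO mixed 1:1 with bacterial suspension, giving 2.5% DMSO final. Top concentration 0.1, 0.4 or 0.8 mM depending on solubility. Incubated 18–24 h at 37 °C. MIC = lowest concentration preventing visible growth.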

Enterococcus faecalis [10] = assay: Antibacterial activity against vancomycin resistant Enterococcus faecalis JH2-2::C1 harboring constitutive expression of Ddl and vanB ligase assessed as reduction in bacterial growth incubated for 18 to 24 hrs by broth microdilution method; format: functional; conditions: time 18-24 hrs; summary of the method: as §5
Staphylococcus aureus [11] = assay: Antibacterial activity against hospital-acquired methicillin/ciprofloxacin and moxifloxacin resistant Staphylococcus aureus SA481 assessed as reduction in bacterial growth incubated for 18 to 24 hrs by broth microdilution method; format: functional; conditions: time 18-24 hrs; summary of the method: as §5
Staphylococcus aureus [12] = assay: Antibacterial activity against community-acquired methicillin and erythromycin resistant Staphylococcus aureus SA325 assessed as reduction in bacterial growth incubated for 18 to 24 hrs by broth microdilution method; format: functional; conditions: time 18-24 hrs; summary of the method: as §5
Staphylococcus aureus [13] = assay: Antibacterial activity against Staphylococcus aureus ATCC 25923 assessed as reduction in bacterial growth incubated for 18 to 24 hrs by broth microdilution method; format: functional; conditions: time 18-24 hrs
Staphylococcus aureus [14] = assay: Bacteriostatic activity against Staphylococcus aureus ATCC 25923 assessed as reduction in bacterial growth at 1 and 2 times MIC measured upto 24 hrs by time kill assay; format: functional, organism-based; conditions: time hrs <=24; summary of the method: as §2
Enterococcus faecalis [15] = assay: Antibacterial activity against vancomycin resistant Enterococcus faecalis BM4575 harboring VanE genotype, constitutive expression of Ddl and VanE D-Ala-D-Ser ligase assessed as reduction in bacterial growth incubated for 18 to 24 hrs by broth microdilution method; format: functional; conditions: time 18-24 hrs; summary of the method: as §5
Staphylococcus aureus [16] = assay: Antibacterial activity against hospital-acquired vancomycin resistant Staphylococcus aureus VRS-1 assessed as reduction in bacterial growth incubated for 18 to 24 hrs by broth microdilution method; format: functional; conditions: time 18-24 hrs; summary of the method: as §5
Pseudomonas aeruginosa = assay: Antibacterial activity against Pseudomonas aeruginosa PAO1 assessed as reduction in bacterial growth incubated for 18 to 24 hrs by broth microdilution method; format: functional, organism-based; conditions: time 18-24 hrs; summary of the method: as §4
Escherichia coli = assay: Antibacterial activity against Escherichia coli ATCC 25922 assessed as reduction in bacterial growth incubated for 18 to 24 hrs by broth microdilution method; format: functional, organism-based; conditions: time 18-24 hrs; summary of the method: as §4
[17] = Cytotoxicity against human THP-1 cells assessed as reduction in cell viability at 2 times MIC measured after 1 to 2 hrs by trypan blue exclusion assay; format: cell-based; conditions: time 1-2 hrs, read-out: INH; summary of the method: as §1
Enterococcus faecalis [18] = assay: Antibacterial activity against vancomycin resistant Enterococcus faecalis BM4390 harboring VanB mutant with inactive Ddl and constitutive expression of D-Ala-D-Lac assessed as reduction in bacterial growth incubated for 18 to 24 hrs by broth microdilution method; format: functional; conditions: time 18-24 hrs; summary of the method: as §5
Cell membrane [19] = assay: Disruption of bacterial cell membrane in Staphylococcus aureus ATCC 25923 assessed as reduction in bacterial colonies at 5X MIC measured after 2 hrs by time-kill kinetics assay
Enterococcus faecalis [20] = assay: Antibacterial activity against Enterococcus faecalis ATCC 29212 assessed as reduction in bacterial growth incubated for 18 to 24 hrs by broth microdilution method; format: functional; conditions: time 18-24 hrs
Staphylococcus aureus [21] = assay: Antibacterial activity against methicillin resistant and vancomycin intermediate resistant Staphylococcus aureus MU50 assessed as reduction in bacterial growth incubated for 18 to 24 hrs by broth microdilution method; format: functional; conditions: time 18-24 hrs; summary of the method: as §5
Cell membrane [22] = assay: Disruption of bacterial cell membrane in Staphylococcus aureus ATCC 25923 assessed as increase in PI uptake at 1 to 5 times MIC measured every 10 mins for 2 hrs by PI dye based spectrophotometry; summary of the method: as §3
[23] = Solubility of the compound in 1% DMSO at 5XMIC against Staphylococcus aureus ATCC 25923; format: physicochemical
Staphylococcus aureus [24] = assay: Bactericidal activity against Staphylococcus aureus ATCC 25923 assessed as reduction in bacterial growth at 5 times MIC measured after 7 hrs by time kill assay; format: functional, organism-based; summary of the method: as §2
Cell membrane [25] = assay: Disruption of bacterial cell membrane in Staphylococcus aureus ATCC 25923 assessed as increase in PI uptake at 5 times MIC measured every 10 mins for 1 hr by PI dye based spectrophotometry; summary of the method: as §3

C[C@@H](CP(=O)(O)[C@@H](C)N)C(=O)O
Ki [1]: 4 µM

Oc1ccccc1/C=N/NC(=S)Nc1ccc(Cl)c(Cl)c1
Activity (THP-1 [2]): Toxic
Activity (THP-1 [3]): Non-Toxic
Activity (THP-1 [4]): Non-Toxic
inhibition (Staphylococcus aureus [5]): Active
Activity (Staphylococcus aureus [6]): Active
Activity (Cell membrane [7]): 15 RFU
Activity (Klebsiella pneumoniae): inactive
IC50 [8]: 1.48 µM
MIC (Staphylococcus aureus [9]): 12.5 µM (≈ 4.25 µg/mL)
MIC (Enterococcus faecalis [10]): 3.12 µM (≈ 1.06 µg/mL)
MIC (Staphylococcus aureus [11]): 25 µM (≈ 8.51 µg/mL)
MIC (Staphylococcus aureus [12]): 25 µM (≈ 8.51 µg/mL)
MIC (Staphylococcus aureus [13]): 12.5 µM (≈ 4.25 µg/mL)
Activity (Staphylococcus aureus [14]): Active
MIC (Enterococcus faecalis [15]): 6.25 µM (≈ 2.13 µg/mL)
MIC (Staphylococcus aureus [16]): 12.5 µM (≈ 4.25 µg/mL)
Activity (Pseudomonas aeruginosa): inactive
Activity (Escherichia coli): inactive
cytotoxicity at 2 x MIC [17]: 5%
MIC (Enterococcus faecalis [18]): 6.25 µM (≈ 2.13 µg/mL)
Activity (Cell membrane [19]): < 1 log10CFU/ml
MIC (Enterococcus faecalis [20]): 12.5 µM (≈ 4.25 µg/mL)
MIC (Staphylococcus aureus [21]): 25 µM (≈ 8.51 µg/mL)

N[C@H]1CONC1=O [LEVCYCLOSERINE]
inhibition (Staphylococcus aureus [5]): Active
IC50 [8]: 262 µM
MIC (Staphylococcus aureus [9]): 627 µM (≈ 64 µg/mL)
MIC (Enterococcus faecalis [10]): 5020 µM (≈ 512 µg/mL)
MIC (Staphylococcus aureus [11]): 1250 µM (≈ 128 µg/mL)
MIC (Staphylococcus aureus [12]): 1250 µM (≈ 128 µg/mL)
MIC (Staphylococcus aureus [13]): 313 µM (≈ 32 µg/mL)
MIC (Enterococcus faecalis [15]): > 5020 µM
MIC (Staphylococcus aureus [16]): 157 µM (≈ 16 µg/mL)
Activity (Cell membrane [22]): inactive
MIC (Enterococcus faecalis [18]): 5020 µM (≈ 512 µg/mL)
MIC (Enterococcus faecalis [20]): 1250 µM (≈ 128 µg/mL)
MIC (Staphylococcus aureus [21]): 627 µM (≈ 64 µg/mL)

Oc1ccccc1-c1n[nH]c(=S)n1-c1ccc(Cl)c(Cl)c1
Activity (THP-1 [4]): Non-Toxic
inhibition (Staphylococcus aureus [5]): Active
solubility [23]: Insoluble
Activity (Staphylococcus aureus [24]): Active
Activity (Klebsiella pneumoniae): inactive
IC50 [8]: 299 µM
MIC (Staphylococcus aureus [9]): 400 µM (≈ 135 µg/mL)
MIC (Enterococcus faecalis [10]): 400 µM (≈ 135 µg/mL)
MIC (Staphylococcus aureus [11]): 800 µM (≈ 271 µg/mL)
MIC (Staphylococcus aureus [12]): 400 µM (≈ 135 µg/mL)
MIC (Staphylococcus aureus [13]): 400 µM (≈ 135 µg/mL)
Activity (Staphylococcus aureus [14]): Active
MIC (Enterococcus faecalis [15]): 400 µM (≈ 135 µg/mL)
MIC (Staphylococcus aureus [16]): 400 µM (≈ 135 µg/mL)
Activity (Pseudomonas aeruginosa): inactive
Activity (Escherichia coli): inactive
cytotoxicity at 2 x MIC [17]: 5%
MIC (Enterococcus faecalis [18]): > 800 µM
Activity (Cell membrane [19]): 2 log10CFU/ml
MIC (Enterococcus faecalis [20]): 400 µM (≈ 135 µg/mL)
Activity (Cell membrane [25]): Active
MIC (Staphylococcus aureus [21]): 400 µM (≈ 135 µg/mL)

Reference: ChEMBL document CHEMBL4680268, “Pharmacomodulations of the benzoyl-thiosemicarbazide scaffold reveal antimicrobial agents targeting d-alanyl-d-alanine ligase in bacterio” (Eur J Med Chem, 2020)
